What was measured:
Mu-type opioid receptor = Mu-type opioid receptor (Cavia porcellus, UniProt P97266); test: Inhibitory binding constant in guinea pig brain homogenate was reported at mu site at a temperature 25 degree Centigrade labeled with [3H](D-Ala2-MePhe4,Gly-ol5)enkephalin(1 nM); type: tissue-based
[1] = target: Mu-type opioid receptor (Cavia porcellus) (UniProt P97266); test: Dose ratio due to Antagonist Effect at a concentration of 100 nM by normorphine, Opioid receptor mu 1 in the guinea pig ileum longitudinal muscle myenteric plexus.; type: functional, tissue-based
How it was run: (§1)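 Isolated guinea pig ileum myenteric plexus–longitudinal muscle and mouse vas deferens. Agonists were normorphine (μ) and ethylketazocine (κ) in both tissues, and (D-Ala2,D-Leu5)enkephalin (δ) in vas deferens. The shift in IC50 is given as dose ratio, mean ± SEM of three to five separate experiments.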

[2] = target: Mu-type opioid receptor (Mus musculus) (UniProt P42866); test: Dose ratio due to Antagonist Effect at a concentration of 100 nM by normorphine, Opioid receptor mu 1 in mouse vas deferens.; type: functional; how it was run: as §1
[3] = target: Delta-type opioid receptor (Mus musculus) (UniProt P32300); test: Dose ratio due to Antagonist Effect at a concentration of 1000 nM by (D-Ala2, D-Leu5)enkephalin, Opioid receptor delta 1 in mouse vas deferens.; type: functional
How it was run: as §1, with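 “vas deferens. […] The shift” for “vas deferens. The shift”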

[4] = target: Kappa-type opioid receptor (Cavia porcellus) (UniProt P41144); test: Dose ratio due to Antagonist Effect at a concentration of 100 nM by ethylketazocine, Opioid receptor kappa 1 in the guinea pig ileum longitudinal muscle myenteric plexus.; type: functional, tissue-based; how it was run: as §1
[5] = target: Kappa-type opioid receptor (Cavia porcellus, UniProt P41144); test: (§2) Inhibitory binding constant in guinea pig brain homogenate was reported at Opioid receptor kappa 1 at temperature 25 degree Celsius labeled with (-)-[3H]immazocine (0.1 nM).; type: tissue-based
[6] = target: Kappa-type opioid receptor (Mus musculus) (UniProt P33534); test: Dose ratio due to Antagonist Effect at a concentration of 100 nM by ethylketazocine, Opioid receptor kappa 1 in mouse vas deferens.; type: functional; how it was run: as §1
[7] = target: Kappa-type opioid receptor (Cavia porcellus) (UniProt P41144); test: as §2; type: tissue-based
Mus musculus = species: Mus musculus; test: Agonist activity in the mouse vas deferens.; type: functional
How it was run: (§3)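 Isolated guinea pig ileum myenteric plexus–longitudinal muscle or mouse vas deferens preparations, run at 25 °C, testing opioid agonist potency.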

Cavia porcellus = species: Cavia porcellus; test: Agonist activity in the guinea pig ileum longitudinal muscle myenteric plexus.; type: functional; how it was run: as §3
[8] = target: Mu-type opioid receptor (Cavia porcellus) (UniProt P97266); test: Inhibitory binding constant in guinea pig brain homogenate was reported at mu site at a temperature 25 degree Celsius labeled with [3H](D-Ala2-MePhe4,Gly-ol5)enkephalin(1nM); type: tissue-based

Mu-type opioid receptor (Cavia porcellus), sequence (P97266 whole entry): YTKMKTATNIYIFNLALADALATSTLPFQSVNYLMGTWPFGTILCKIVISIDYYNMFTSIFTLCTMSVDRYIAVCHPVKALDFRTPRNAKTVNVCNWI
Kappa-type opioid receptor (Cavia porcellus), sequence (P41144 whole entry): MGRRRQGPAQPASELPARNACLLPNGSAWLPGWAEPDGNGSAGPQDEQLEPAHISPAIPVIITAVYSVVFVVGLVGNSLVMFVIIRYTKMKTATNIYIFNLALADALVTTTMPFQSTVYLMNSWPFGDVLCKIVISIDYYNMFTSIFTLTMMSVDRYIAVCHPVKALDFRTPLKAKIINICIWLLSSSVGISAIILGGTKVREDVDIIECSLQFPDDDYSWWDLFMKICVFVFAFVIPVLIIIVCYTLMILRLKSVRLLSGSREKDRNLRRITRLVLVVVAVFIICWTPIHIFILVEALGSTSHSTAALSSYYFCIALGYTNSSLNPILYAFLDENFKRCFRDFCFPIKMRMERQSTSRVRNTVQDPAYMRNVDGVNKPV
Mu-type opioid receptor, sequence (P97266 whole entry): as the sequence (P97266 whole entry) above
Delta-type opioid receptor (Mus musculus), sequence (P32300 whole entry): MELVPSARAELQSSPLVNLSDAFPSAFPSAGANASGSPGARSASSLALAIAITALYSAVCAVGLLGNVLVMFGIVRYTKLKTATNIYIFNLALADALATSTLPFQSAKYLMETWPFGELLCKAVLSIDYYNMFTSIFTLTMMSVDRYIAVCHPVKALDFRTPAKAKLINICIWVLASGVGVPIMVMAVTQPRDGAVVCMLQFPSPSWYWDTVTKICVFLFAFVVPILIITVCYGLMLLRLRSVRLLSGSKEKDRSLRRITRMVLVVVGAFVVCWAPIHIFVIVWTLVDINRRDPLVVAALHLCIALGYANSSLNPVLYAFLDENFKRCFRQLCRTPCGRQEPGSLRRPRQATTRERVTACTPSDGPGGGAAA
Kappa-type opioid receptor, sequence (P41144 whole entry): as the sequence (P41144 whole entry) above
Mu-type opioid receptor (Mus musculus), sequence (P42866 whole entry): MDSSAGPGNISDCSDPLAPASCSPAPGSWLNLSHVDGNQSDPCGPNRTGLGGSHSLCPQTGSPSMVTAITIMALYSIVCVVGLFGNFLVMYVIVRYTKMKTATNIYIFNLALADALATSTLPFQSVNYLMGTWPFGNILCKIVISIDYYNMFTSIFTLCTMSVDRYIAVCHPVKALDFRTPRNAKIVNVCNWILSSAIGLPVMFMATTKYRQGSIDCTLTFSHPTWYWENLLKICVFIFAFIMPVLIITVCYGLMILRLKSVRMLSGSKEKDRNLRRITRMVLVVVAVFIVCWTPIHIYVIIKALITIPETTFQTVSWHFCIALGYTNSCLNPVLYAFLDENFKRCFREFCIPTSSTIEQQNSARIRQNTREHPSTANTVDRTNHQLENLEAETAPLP
Kappa-type opioid receptor (Mus musculus), sequence (P33534 whole entry): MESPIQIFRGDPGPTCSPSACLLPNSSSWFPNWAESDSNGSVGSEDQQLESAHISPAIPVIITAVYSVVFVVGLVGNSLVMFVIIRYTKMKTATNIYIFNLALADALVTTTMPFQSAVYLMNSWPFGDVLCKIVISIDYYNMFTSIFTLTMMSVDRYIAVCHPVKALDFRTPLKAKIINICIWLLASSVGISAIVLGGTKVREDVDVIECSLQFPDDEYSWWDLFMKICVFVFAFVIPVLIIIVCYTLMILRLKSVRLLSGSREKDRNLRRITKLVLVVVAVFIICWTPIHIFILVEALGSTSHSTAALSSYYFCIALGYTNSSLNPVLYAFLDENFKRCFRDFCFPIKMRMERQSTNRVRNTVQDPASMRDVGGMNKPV

SMILES | Ki (Mu-type opioid receptor) | Dose ratio [1] | Dose ratio [2] | Dose ratio [3] | Dose ratio [4] | Ki [5] | Dose ratio [6] | inhibition [7] | IC50 (Mus musculus) | IC50 (Cavia porcellus) | inhibition [8]
O=C1c2ccc(O)c3c2C24CCN(CC5CC5)C1[C@]2(O)CCC(=O)[C@@H]4O3 (stereo partly drawn) [KETONALTREXONE] | 31.1 nM | 1.84 | 0.57 | 0.71 | 1.58 | 102 nM | 0.93 | – | – | – | –
CN1CCC23c4c5ccc(O)c4O[C@H]2C(=O)CC[C@@]3(O)C1C5=O (stereo partly drawn) [KETOXYMORPHONE] | – | – | – | – | – | – | – | 17% | > 1000 nM | > 1000 nM | 19%
CN1CC[C@]23c4c5ccc(O)c4O[C@H]2C(=O)CC[C@@]3(O)[C@H]1C5 [OXYMORPHONE] | – | – | – | – | – | – | – | – | 77 nM | 24 nM | –

Source: ChEMBL document CHEMBL1122908, “10-Ketonaltrexone and 10-ketooxymorphone” (J Med Chem, 1985)
